Measurements taken from ChEMBL document CHEMBL4689842, “EUbOPEN Chemogenomics Library wave 1” (2021).

Tested on: HEK-293T
Assay: Multiplex assay against HEK293T;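 as to Population Tubulin-Different-Phenotype (%): share of the cells with healthy nuclei that show this phenotype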
Assay type: toxicity, cell-based
Settings: human
Method in brief: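 Live cells were stained at seeding with Hoechst33342, BioTracker Green Microtubule Cytoskeleton Dye, MitoTracker Red and Annexin V Alexa Fluor 680. Following compound addition, they were imaged on a CQ1 microscope at 37°C and 5% CO2 and gated by CellPathfinder machine learning into Hoechst high-intensity objects or normal cells, with normal cells split into healthy, pyknosed or fragmented nuclei and pyknosed cells into mitotic or apoptotic. Tubulin, mitochondrial-mass and membrane-permeability phenotypes are per cents of healthy-nucleus cells.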

[1] = 12 h, 1 µM, compound concentration 1 uM, replicate 1
[2] = 12 h, 1 µM, compound concentration 1 uM, replicate 2
[3] = 12 h, 10 µM, compound concentration 10 uM, replicate 1
[4] = 12 h, 10 µM, compound concentration 10 uM, replicate 2
[5] = 24 h, 1 µM, compound concentration 1 uM, replicate 1
[6] = 24 h, 1 µM, compound concentration 1 uM, replicate 2
[7] = 24 h, 10 µM, compound concentration 10 uM, replicate 1
[8] = 24 h, 10 µM, compound concentration 10 uM, replicate 2
[9] = 48 h, 1 µM, compound concentration 1 uM, replicate 1
[10] = 48 h, 1 µM, compound concentration 1 uM, replicate 2
[11] = 48 h, 10 µM, compound concentration 10 uM, replicate 1
[12] = 48 h, 10 µM, compound concentration 10 uM, replicate 2

Cc1cn(-c2cc(NC(=O)c3ccc(C)c(Nc4nccc(-c5cccnc5)n4)c3)cc(C(F)(F)F)c2)cn1 [NILOTINIB]
Population Apoptotic (%) [1]: 65% | Population Fragmented Nuclei (%) [1]: 10% | Population Hoechst High Intensity Objects (%) [1]: 17% | Population Membrane Permeable-Phenotype (%) [1]: 2% | Population Mitochondria Different-Phenotype (%) [1]: 92% | Population Mitotic Cells (%) [1]: 34% | Population Normal (%) [1]: 82% | Population Pyknosed Nuclei (%) [1]: 51% | Population Tubulin-Different-Phenotype (%) [1]: 98% | Total Cell Count [1]: 215 | Population Apoptotic (%) [2]: 21% | Population Fragmented Nuclei (%) [2]: 7% | Population Healthy Nuclei (%) [2]: 37% | Population Hoechst High Intensity Objects (%) [2]: 6% | Population Membrane Permeable-Phenotype (%) [2]: 10% | Population Mitochondria Different-Phenotype (%) [2]: 10% | Population Mitotic Cells (%) [2]: 78% | Population Normal (%) [2]: 93% | Population Pyknosed Nuclei (%) [2]: 55% | Population Tubulin-Different-Phenotype (%) [2]: 15% | Total Cell Count [2]: 164 | Population Apoptotic (%) [3]: 91% | Population Fragmented Nuclei (%) [3]: 54% | Population Healthy Nuclei (%) [3]: 12% | Population Hoechst High Intensity Objects (%) [3]: 48% | Population Membrane Permeable-Phenotype (%) [3]: 6% | Population Mitochondria Different-Phenotype (%) [3]: 61% | Population Mitotic Cells (%) [3]: 8% | Population Normal (%) [3]: 51% | Population Pyknosed Nuclei (%) [3]: 32% | Population Tubulin-Different-Phenotype (%) [3]: 59% | Total Cell Count [3]: 738 | Population Apoptotic (%) [4]: 38% | Population Fragmented Nuclei (%) [4]: 9% | Population Healthy Nuclei (%) [4]: 32% | Population Hoechst High Intensity Objects (%) [4]: 3% | Population Membrane Permeable-Phenotype (%) [4]: 3% | Population Mitochondria Different-Phenotype (%) [4]: 71% | Population Mitotic Cells (%) [4]: 62% | Population Normal (%) [4]: 96% | Population Pyknosed Nuclei (%) [4]: 57% | Population Tubulin-Different-Phenotype (%) [4]: 80% | Total Cell Count [4]: 179 | Population Apoptotic (%) [5]: 69% | Population Fragmented Nuclei (%) [5]: 14% | Population Healthy Nuclei (%) [5]: 39% | Population Hoechst High Intensity Objects (%) [5]: 15% | Population Membrane Permeable-Phenotype (%) [5]: 1% | Population Mitochondria Different-Phenotype (%) [5]: 98% | Population Mitotic Cells (%) [5]: 30% | Population Normal (%) [5]: 84% | Population Pyknosed Nuclei (%) [5]: 46% | Population Tubulin-Different-Phenotype (%) [5]: 94% | Total Cell Count [5]: 213 | Population Apoptotic (%) [6]: 18% | Population Fragmented Nuclei (%) [6]: 7% | Population Healthy Nuclei (%) [6]: 56% | Population Hoechst High Intensity Objects (%) [6]: 4% | Population Membrane Permeable-Phenotype (%) [6]: 8% | Population Mitochondria Different-Phenotype (%) [6]: 23% | Population Mitotic Cells (%) [6]: 81% | Population Normal (%) [6]: 95% | Population Pyknosed Nuclei (%) [6]: 35% | Population Tubulin-Different-Phenotype (%) [6]: 38% | Total Cell Count [6]: 212 | Population Apoptotic (%) [7]: 87% | Population Fragmented Nuclei (%) [7]: 64% | Population Healthy Nuclei (%) [7]: 11% | Population Hoechst High Intensity Objects (%) [7]: 50% | Population Membrane Permeable-Phenotype (%) [7]: 1% | Population Mitochondria Different-Phenotype (%) [7]: 50% | Population Mitotic Cells (%) [7]: 12% | Population Normal (%) [7]: 49% | Population Pyknosed Nuclei (%) [7]: 24% | Population Tubulin-Different-Phenotype (%) [7]: 51% | Total Cell Count [7]: 958 | Population Apoptotic (%) [8]: 41% | Population Fragmented Nuclei (%) [8]: 5% | Population Healthy Nuclei (%) [8]: 57% | Population Hoechst High Intensity Objects (%) [8]: 2% | Population Membrane Permeable-Phenotype (%) [8]: 5% | Population Mitochondria Different-Phenotype (%) [8]: 68% | Population Mitotic Cells (%) [8]: 58% | Population Normal (%) [8]: 97% | Population Pyknosed Nuclei (%) [8]: 36% | Population Tubulin-Different-Phenotype (%) [8]: 85% | Total Cell Count [8]: 209 | Population Apoptotic (%) [9]: 64% | Population Fragmented Nuclei (%) [9]: 17% | Population Healthy Nuclei (%) [9]: 31% | Population Hoechst High Intensity Objects (%) [9]: 19% | Population Membrane Permeable-Phenotype (%) [9]: 1% | Population Mitochondria Different-Phenotype (%) [9]: 88% | Population Mitotic Cells (%) [9]: 36% | Population Normal (%) [9]: 80% | Population Pyknosed Nuclei (%) [9]: 50% | Population Tubulin-Different-Phenotype (%) [9]: 85% | Total Cell Count [9]: 244 | Population Apoptotic (%) [10]: 16% | Population Fragmented Nuclei (%) [10]: 4% | Population Healthy Nuclei (%) [10]: 80% | Population Hoechst High Intensity Objects (%) [10]: 3% | Population Membrane Permeable-Phenotype (%) [10]: 9% | Population Mitochondria Different-Phenotype (%) [10]: 9% | Population Mitotic Cells (%) [10]: 83% | Population Normal (%) [10]: 96% | Population Pyknosed Nuclei (%) [10]: 14% | Population Tubulin-Different-Phenotype (%) [10]: 38% | Total Cell Count [10]: 337 | Population Apoptotic (%) [11]: 84% | Population Fragmented Nuclei (%) [11]: 64% | Population Healthy Nuclei (%) [11]: 14% | Population Hoechst High Intensity Objects (%) [11]: 52% | Population Membrane Permeable-Phenotype (%) [11]: 0% | Population Mitochondria Different-Phenotype (%) [11]: 34% | Population Mitotic Cells (%) [11]: 15% | Population Normal (%) [11]: 47% | Population Pyknosed Nuclei (%) [11]: 20% | Population Tubulin-Different-Phenotype (%) [11]: 32% | Total Cell Count [11]: 1138 | Population Apoptotic (%) [12]: 41% | Population Fragmented Nuclei (%) [12]: 7% | Population Healthy Nuclei (%) [12]: 69% | Population Hoechst High Intensity Objects (%) [12]: 1% | Population Membrane Permeable-Phenotype (%) [12]: 1% | Population Mitochondria Different-Phenotype (%) [12]: 61% | Population Mitotic Cells (%) [12]: 58% | Population Normal (%) [12]: 98% | Population Pyknosed Nuclei (%) [12]: 23% | Population Tubulin-Different-Phenotype (%) [12]: 84% | Total Cell Count [12]: 290

COc1cccc2cc(-c3nc([C@H]4CC[C@H](C(=O)O)CC4)n4ncnc(N)c34)[nH]c12 [OSI-027]
Population Apoptotic (%) [1]: 25% | Population Fragmented Nuclei (%) [1]: 14% | Population Healthy Nuclei (%) [1]: 55% | Population Hoechst High Intensity Objects (%) [1]: 16% | Population Membrane Permeable-Phenotype (%) [1]: 3% | Population Mitochondria Different-Phenotype (%) [1]: 10% | Population Mitotic Cells (%) [1]: 74% | Population Normal (%) [1]: 83% | Population Pyknosed Nuclei (%) [1]: 29% | Population Tubulin-Different-Phenotype (%) [1]: 5% | Total Cell Count [1]: 587 | Population Apoptotic (%) [2]: 9% | Population Fragmented Nuclei (%) [2]: 6% | Population Healthy Nuclei (%) [2]: 85% | Population Hoechst High Intensity Objects (%) [2]: 6% | Population Membrane Permeable-Phenotype (%) [2]: 2% | Population Mitochondria Different-Phenotype (%) [2]: 13% | Population Mitotic Cells (%) [2]: 90% | Population Normal (%) [2]: 93% | Population Pyknosed Nuclei (%) [2]: 7% | Population Tubulin-Different-Phenotype (%) [2]: 10% | Total Cell Count [2]: 997 | Population Apoptotic (%) [3]: 23% | Population Fragmented Nuclei (%) [3]: 32% | Population Healthy Nuclei (%) [3]: 40% | Population Hoechst High Intensity Objects (%) [3]: 22% | Population Membrane Permeable-Phenotype (%) [3]: 8% | Population Mitochondria Different-Phenotype (%) [3]: 2% | Population Mitotic Cells (%) [3]: 76% | Population Normal (%) [3]: 77% | Population Pyknosed Nuclei (%) [3]: 27% | Population Tubulin-Different-Phenotype (%) [3]: 2% | Total Cell Count [3]: 379 | Population Apoptotic (%) [4]: 10% | Population Fragmented Nuclei (%) [4]: 9% | Population Healthy Nuclei (%) [4]: 85% | Population Hoechst High Intensity Objects (%) [4]: 5% | Population Membrane Permeable-Phenotype (%) [4]: 0% | Population Mitochondria Different-Phenotype (%) [4]: 8% | Population Mitotic Cells (%) [4]: 89% | Population Normal (%) [4]: 94% | Population Pyknosed Nuclei (%) [4]: 5% | Population Tubulin-Different-Phenotype (%) [4]: 5% | Total Cell Count [4]: 1068 | Population Apoptotic (%) [5]: 22% | Population Fragmented Nuclei (%) [5]: 15% | Population Healthy Nuclei (%) [5]: 60% | Population Hoechst High Intensity Objects (%) [5]: 19% | Population Membrane Permeable-Phenotype (%) [5]: 15% | Population Mitochondria Different-Phenotype (%) [5]: 8% | Population Mitotic Cells (%) [5]: 77% | Population Normal (%) [5]: 80% | Population Pyknosed Nuclei (%) [5]: 24% | Population Tubulin-Different-Phenotype (%) [5]: 20% | Total Cell Count [5]: 478 | Population Apoptotic (%) [6]: 4% | Population Fragmented Nuclei (%) [6]: 7% | Population Healthy Nuclei (%) [6]: 83% | Population Hoechst High Intensity Objects (%) [6]: 8% | Population Membrane Permeable-Phenotype (%) [6]: 6% | Population Mitochondria Different-Phenotype (%) [6]: 13% | Population Mitotic Cells (%) [6]: 95% | Population Normal (%) [6]: 91% | Population Pyknosed Nuclei (%) [6]: 8% | Population Tubulin-Different-Phenotype (%) [6]: 37% | Total Cell Count [6]: 849 | Population Apoptotic (%) [7]: 12% | Population Fragmented Nuclei (%) [7]: 29% | Population Healthy Nuclei (%) [7]: 53% | Population Hoechst High Intensity Objects (%) [7]: 14% | Population Membrane Permeable-Phenotype (%) [7]: 10% | Population Mitochondria Different-Phenotype (%) [7]: 3% | Population Mitotic Cells (%) [7]: 87% | Population Normal (%) [7]: 85% | Population Pyknosed Nuclei (%) [7]: 17% | Population Tubulin-Different-Phenotype (%) [7]: 6% | Total Cell Count [7]: 371 | Population Apoptotic (%) [8]: 0% | Population Fragmented Nuclei (%) [8]: 18% | Population Healthy Nuclei (%) [8]: 78% | Population Hoechst High Intensity Objects (%) [8]: 5% | Population Membrane Permeable-Phenotype (%) [8]: 5% | Population Mitotic Cells (%) [8]: 100% | Population Normal (%) [8]: 94% | Population Pyknosed Nuclei (%) [8]: 2% | Population Tubulin-Different-Phenotype (%) [8]: 10% | Total Cell Count [8]: 1604
